The structures appear in SMILES notation.

Data set [1] in a line: Inhibition of mitochondrial complex 1 in bovine heart mitochondria assessed as effect on rate of NADH oxidation. Set-up: species or system Bos taurus. In short, it runs like this: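 Bovine heart submitochondrial particles (45 µg/mL final) in 50 mM K₂HPO₄ pH 7.4 with 0.4 µM antimycin A and 2 mM KCN. Inhibitor at varying concentrations preincubated 4 min, then 100 µM decyl ubiquinone and 50 µM NADH added. NADH oxidation followed at 340 nm, 37 °C, 120 s; IC50 is concentration giving 50% inhibition.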

For data set [2], the system named is Femur. Description: Biodistribution in Sprague-Dawley rat femur at 15 uCi, iv after 30 mins. The format is ADME, organism-based. As to conditions: in vivo, 0.5 h. In short, it runs like this:
(§1)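 Male Sprague–Dawley rats (300–400 g) anesthetized with sodium pentobarbital 50 mg/kg ip; left femoral vein cannulated; about 15 µCi radiotracer in 0.3 mL 10% ethanol saline given iv. Killed in CO₂ at 30 or 120 min (n = 3 per time point); tissues weighed and gamma-counted. Counts decay-corrected, net dose from syringe and catheter residues subtracted; expressed as %ID/g ± SD.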

A short description of data set [3]: Ratio of drug uptake in heart to lung of Sprague-Dawley rat at 15 uCi, iv after30 mins. The conditions noted are these: in vivo, 0.5 h. The format is ADME, organism-based. In short, it runs like this:
(§2)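 Same rat protocol: pentobarbital-anesthetized male SD rats (300–400 g), about 15 µCi iv in 10% ethanol saline via femoral vein, three animals per point, gamma counting of weighed tissues with decay correction. Ratios formed from heart %ID/g over blood, lung, liver or femur %ID/g at 30 min post injection.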

In data set [4] the test system is Blood. Briefly: Biodistribution in Sprague-Dawley rat blood at 15 uCi, iv after 120 mins. The format is ADME, organism-based. The conditions noted are these: in vivo, 2 h. In short, it runs like this: as §1
The test system of data set [5] is Blood. Briefly: Biodistribution in Sprague-Dawley rat blood at 15 uCi, iv after 30 mins. It counts as ADME, organism-based. As to conditions: in vivo, 0.5 h. In short, it runs like this: as §1
Data set [6] is described as follows: Ratio of drug uptake in heart to liver of Sprague-Dawley rat at 15 uCi, iv after30 mins. The format is ADME, organism-based. As to conditions: in vivo, 0.5 h. In short, it runs like this:
as §2

The subject of data set [7] is Lung. Briefly: Biodistribution in Sprague-Dawley rat lung at 15 uCi, iv after 30 mins. The format is ADME, organism-based. As to conditions: in vivo, 0.5 h. In short, it runs like this: as §1
Data set [8] can be described thus: Ratio of drug uptake in heart to blood of Sprague-Dawley rat at 15 uCi, iv after 30 mins. The format is ADME, organism-based. As to conditions: heart and blood (heart-to-blood ratio), read-out: Activity. In short, it runs like this:
as §2

Data set [9] relates to Heart. Briefly: Biodistribution in Sprague-Dawley rat heart at 15 uCi, iv after 120 mins. As to conditions: in vivo, 2 h. The format is ADME, organism-based. In short, it runs like this: as §1
A short description of data set [10]: Ratio of drug uptake in heart to femur of Sprague-Dawley rat at 15 uCi, iv after30 mins. The format is ADME, organism-based. As to conditions: in vivo, 0.5 h. In short, it runs like this:
as §2

The subject of data set [11] is Liver. Briefly: Biodistribution in Sprague-Dawley rat liver at 15 uCi, iv after 30 mins. The format is ADME, organism-based. As to conditions: in vivo, 0.5 h. In short, it runs like this:
as §1

The subject of data set [12] is Femur. Briefly: Biodistribution in Sprague-Dawley rat femur at 15 uCi, iv after 120 mins. It counts as ADME, organism-based. As to conditions: in vivo, 2 h. In short, it runs like this:
as §1

In data set [13] the test system is Liver. Briefly: Biodistribution in Sprague-Dawley rat liver at 15 uCi, iv after 120 mins. It counts as ADME, organism-based. As to conditions: in vivo, 2 h. In short, it runs like this: as §1
For data set [14], the system named is Lung. Description: Biodistribution in Sprague-Dawley rat lung at 15 uCi, iv after 120 mins. It counts as ADME, organism-based. As to conditions: in vivo, 2 h. In short, it runs like this: as §1
Data set [15] deals with Heart. Briefly: Biodistribution in Sprague-Dawley rat heart at 15 uCi, iv after 30 mins. It counts as ADME, organism-based. The conditions noted are these: in vivo, 0.5 h. In short, it runs like this: as §1

The IC50 is the concentration at which inhibition is half-maximal. On to `CCCCc1ccc(COc2cnn(C(C)(C)C)c(=O)c2Cl)cc1`, for which, in data set [1], the half-inhibitory concentration (IC50) worked out at 17 nM.

`Cc1c(SCc2ccc(CCCC[18F])cc2)oc2ccccc2c1=O`: in data set [1], the IC50 amounted to 9 nM.

As for `C=C(C)[C@H]1Cc2c(ccc3c2O[C@@H]2COc4cc(OC)c(OC)cc4[C@@H]2C3=O)O1` [ROTENONE], the IC50 in [1] stood at 16 nM.

`[2H]C([2H])(Oc1cnn(C(C)(C)C)c(=O)c1Cl)c1ccc(COC([2H])([2H])C([2H])([2H])F)cc1`: the Drug uptake in the data set with Femur [2] came out at 0.23 % ID/g; with Blood [4] it was 0.1 % ID/g; in the data set with Blood [5], 0.08 % ID/g; in the data set on Lung [7], 0.15 % ID/g; with Heart [9], 1.6 % ID/g; with Liver [11] it was 0.64 % ID/g. Moreover, the Drug uptake was found to be 0.78 % ID/g in the data set on Femur [12], 0.44 % ID/g in the data set on Liver [13], 0.13 % ID/g with Lung [14] and 1.09 % ID/g with Heart [15]. Besides, the Activity in [3] is recorded as 7.33; in [6], 1.7; in data set [10] it was 4.6. Moreover, the Kp at 0.5 h in data set [8] stood at 12.7. Besides, the IC50 in data set [1] is 28 nM.

For the compound `CC(C)(C)n1ncc(OCc2ccc(OCCCF)cc2)c(Cl)c1=O`, the Drug uptake in the data set on Femur [2] was 0.65 % ID/g; with Blood [4], 0.07 % ID/g; in the data set on Blood [5] it was 0.15 % ID/g; in the data set with Lung [7], 0.24 % ID/g; in the data set with Heart [9], 0.86 % ID/g; with Liver [11], 1.7 % ID/g. Moreover, the Drug uptake in the data set on Femur [12] is 0.76 % ID/g; with Liver [13], 0.55 % ID/g; in the data set with Lung [14] it was 0.08 % ID/g; with Heart [15], 1.31 % ID/g. Besides, the Activity turned out to be 5.4 in data set [3], 0.77 in data set [6] and 2 in data set [10]. In addition, the Kp at 0.5 h in data set [8] came out at 9.27. Moreover, the IC50 in data set [1] is 47 nM.

As to `CC(C)(C)c1ccc(CSc2cnn(C(C)(C)C)c(=O)c2Cl)cc1` [PYRIDABEN], the IC50 in [1] was 8 nM.

`CC(C)(C)c1ccc(CCOc2ncnc3ccccc23)cc1` [FENAZAQUIN]: the IC50 in data set [1] is 90 nM.

For `CC(C)(C)c1ccc(CCOc2cnn(C(C)(C)C)c(=O)c2Cl)cc1`, the IC50 in [1] came out at 711 nM.

Turning to `CCCCOc1ccc(COc2cnn(C(C)(C)C)c(=O)c2Cl)cc1`, the IC50 in [1] is 27 nM.

For the compound `CC(C)(C)n1ncc(OCc2ccc3ncccc3c2)c(Cl)c1=O`, the IC50 in data set [1] is 221 nM.

`CC(C)(C)c1ccc(CSc2cnn(C(C)(C)C)c(=O)c2CF)cc1`: the half-inhibitory concentration (IC50) in data set [1] came to 250 nM.

In the case of `CC(F)COc1ccc(COc2cnn(C(C)(C)C)c(=O)c2Cl)cc1` (stereo not drawn), the Drug uptake in the data set with Femur [2] stood at 2.91 % ID/g; in the data set with Blood [4], 0.04 % ID/g; in the data set with Blood [5], 0.09 % ID/g; with Lung [7], 0.1 % ID/g; in the data set with Heart [9], 1.14 % ID/g; with Liver [11] it was 0.44 % ID/g. Further, the Drug uptake with Femur [12] was determined as 3.91 % ID/g; in the data set with Liver [13], 0.4 % ID/g; in the data set with Lung [14], 0.06 % ID/g; in the data set on Heart [15] it was 1.15 % ID/g. The Activity is on record as 11.41 in [3], 2.62 in data set [6] and 0.4 in [10]. Further, the Kp at 0.5 h in data set [8] came out at 13.2. The IC50 in [1] amounted to 8 nM.

As for `CC(C)(C)c1ccc(COc2cnn(C(C)(C)C)c(=O)c2Cl)cc1`, the IC50 in [1] turned out to be 64 nM.

Turning to `[18F]CCCCc1ccc(CCOc2ncnc3ccccc23)cc1`, the IC50 in data set [1] stood at 11 nM.

Take `Cc1c(SCc2ccc(C(C)(C)C)cc2)oc2ccccc2c1=O`: in data set [1], the IC50 was found to be 52 nM.

Turning to `CC(C)(C)n1ncc(OCc2ccc(COCCF)cc2)c(Cl)c1=O` [FLURPIRIDAZ], the Drug uptake with Femur [2] was 0.45 % ID/g; with Blood [4], 0.19 % ID/g; in the data set on Blood [5], 0.11 % ID/g; in the data set with Lung [7], 0.21 % ID/g; with Heart [9], 3.47 % ID/g; in the data set with Liver [11], 1.25 % ID/g. The Drug uptake with Femur [12] was determined as 0.75 % ID/g; in the data set with Liver [13], 0.55 % ID/g; in the data set with Lung [14] it was 0.28 % ID/g; in the data set on Heart [15], 3.41 % ID/g. Further, the Activity in [3] worked out at 16.05; in data set [6], 2.74; in data set [10], 7.51. The Kp at 0.5 h in data set [8] came out at 30. Besides, the half-maximal inhibitory concentration (IC50) in data set [1] stood at 11 nM.

Take `CC(C)(C)c1ccc(CSc2cnn(C(C)(C)C)c(=O)c2F)cc1`: in data set [1], the half-inhibitory concentration (IC50) amounted to 279 nM.

On to `CC(F)CCc1ccc(COc2cnn(C(C)(C)C)c(=O)c2Cl)cc1` (stereo not drawn), for which the Drug uptake stood at 1.14 % ID/g in the data set with Femur [2]; 0.11 % ID/g with Blood [5]; 0.18 % ID/g with Lung [7]; 2.14 % ID/g in the data set with Heart [9]; 1.27 % ID/g with Liver [11]; 2.38 % ID/g in the data set on Femur [12]. Moreover, the Drug uptake in the data set with Liver [13] stood at 0.63 % ID/g; in the data set on Lung [14], 0.14 % ID/g; in the data set on Heart [15] it was 2.25 % ID/g. The Activity came to 12.49 in [3], 1.78 in data set [6] and 1.98 in data set [10]. Further, in [8], the Kp at 0.5 h turned out to be 20.8. Further, in [1], the IC50 was found to be 10 nM.

Turning to `CC(C)(C)n1ncc(OCc2ccc3ccccc3c2)c(Cl)c1=O`, in [1], the IC50 came out at 60 nM.

On to `CCCCCCCCCCSC1N=CN(C(C)(C)C)C(=O)C1Cl` (stereo not drawn), for which the IC50 in data set [1] is above 4000 nM.

For the compound `CC(C)(C)c1ccc(CNc2cnn(C(C)(C)C)c(=O)c2Cl)cc1`, the concentration for half-maximal inhibition (IC50) in [1] was determined as 4000 nM.

With `CC(C)(C)n1ncc(OCc2ccc(CCCCF)cc2)c(Cl)c1=O`, the Drug uptake was determined as 0.43 % ID/g in the data set on Femur [2]; 0.04 % ID/g in the data set with Blood [4]; 0.11 % ID/g with Blood [5]; 0.01 % ID/g in the data set with Lung [7]; 2.99 % ID/g in the data set on Heart [9]; 2.03 % ID/g in the data set on Liver [11]. Also, the Drug uptake in the data set with Femur [12] was 1.16 % ID/g; in the data set on Liver [13], 0.62 % ID/g; in the data set on Lung [14], 0.18 % ID/g; in the data set on Heart [15], 2.94 % ID/g. In addition, the values for the Activity in [3], in data set [6] and in data set [10] were 14.93, 1.45 and 6.84, respectively. Moreover, the Kp at 0.5 h in data set [8] was found to be 60.7. Moreover, the IC50 in data set [1] came to 15 nM.

Take `CCC(CF)Oc1ccc(COc2cnn(C(C)(C)C)c(=O)c2Cl)cc1` (stereo not drawn): the Drug uptake in the data set on Femur [2] stood at 1.23 % ID/g; with Blood [4], 0.06 % ID/g; in the data set with Blood [5] it was 0.18 % ID/g; in the data set on Lung [7], 0.79 % ID/g; with Heart [9], 1.24 % ID/g; in the data set with Liver [11] it was 0.98 % ID/g. For the same compound, the Drug uptake was 3 % ID/g with Femur [12], 0.39 % ID/g in the data set with Liver [13], 0.22 % ID/g in the data set on Lung [14] and 1.05 % ID/g in the data set on Heart [15]. Besides, the Activity in data set [3] came out at 1.37; in data set [6] it was 1.11; in [10], 0.89. The Kp at 0.5 h in data set [8] is 6.05. Also, the IC50 in [1] amounted to 16 nM.

In the case of `CC(C)(C)n1ncc(OCc2ccccc2)c(Cl)c1=O`, the IC50 in data set [1] was found to be 850 nM.

Turning to `Cc1c(SCc2ccc(C(C)(C)C)cc2)cnn(C(C)(C)C)c1=O`, the IC50 in [1] turned out to be 21 nM.

With `CC(C)(C)n1ncc(OCc2ccc(-c3ccccc3)cc2)c(Cl)c1=O`, in data set [1], the concentration for half-maximal inhibition (IC50) is 31 nM.

The values above are taken from ChEMBL document CHEMBL1150282, “Synthesis and biological evaluation of pyridazinone analogues as potential cardiac positron emission tomography tracers” (J Med Chem, 2008).
